≈ marks a conversion by molar mass, not a printed value.
Assays:
[1] = tested on: Rattus norvegicus; assay: Hyperalgesia in male SD rat administered 1 hr before carrageenan injection, analgesia tested at 5 hrs; type: functional, Sprague-Dawley
Summary of the method: (§1)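 Fasted male SD rats (94–118 g); compound suspended in 0.1% MC, given orally at 1, 3 and 10 mg/kg either 1 h before (prophylactic) or 2 h after (therapeutic) intraplantar carrageenan (1%, 100 μL/paw). Mechanical threshold read by Randall-Selitto analgesimeter at 3, 4, 5 and 6 h post-carrageenan.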

[2] = tested on: Rattus norvegicus; assay: Hyperalgesia in male SD rat administered 2 hrs after carrageenan injection, analgesia tested at 3 hrs; type: functional; settings: Sprague-Dawley; summary of the method: as §1
[3] = tested on: Rattus norvegicus; assay: Hyperalgesia in male SD rat administered 2 hrs after carrageenan injection, analgesia tested at 4 hrs; type: functional; settings: Sprague-Dawley; summary of the method: as §1
[4] = tested on: Rattus norvegicus; assay: Hyperalgesia in male SD rat administered 2 hrs after carrageenan injection, analgesia tested at 5 hrs; type: functional; settings: Sprague-Dawley; summary of the method: as §1
[5] = organism: Rattus norvegicus; assay: Inhibition of formalin induced paw pain in male SD rat; type: functional; settings: Sprague-Dawley
Summary of the method: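 Fasted male SD rats (4 weeks, 105–115 g), six per dose group; compound in 0.1% MC po at 0.3, 1, 3 and 10 mg/kg, 15 min before 50 μL of 2% formalin s.c. into right hindpaw plantar surface.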

[6] = tested on: Rattus norvegicus; assay: Hyperalgesia in male SD rat administered 1 hr before carrageenan injection, analgesia tested at 3 hrs; type: functional; settings: Sprague-Dawley; summary of the method: as §1
[7] = tested on: Rattus norvegicus; assay: Hyperalgesia in male SD rat administered 1 hr before carrageenan injection, analgesia tested at 4 hrs; type: functional; settings: Sprague-Dawley; summary of the method: as §1
[8] = Clearance in dog at 3 mg/kg, po; type: ADME, organism-based, Canis lupus familiaris; parameters: dose 3 mg/kg, route oral; settings: in vivo
Summary of the method: (§2)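 Compound at 3 mg/kg in 0.1% MC given po or iv to rats or dogs; plasma sampled at 0.25, 0.5, 1, 2, 4, 8 and 24 h; drug levels measured by HPLC.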

[9] = tested on: Rattus norvegicus; assay: Hyperalgesia in male SD rat administered 2 hrs after carrageenan injection, analgesia tested at 6 hrs; type: functional, Sprague-Dawley; summary of the method: as §1
[10] = organism: Rattus norvegicus; assay: Rotarod test in rat at 0.5 hrs; type: functional; settings: Sprague-Dawley
Summary of the method: (§3)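 Fasted male SD rats (94–104 g), n = 6 per dose group, given 10–300 mg/kg po in 0.1% MC after training on a 5 rpm rotorod; walking time recorded at 0, 0.5, 1, 2 and 5 h post-dose, 150 s cutoff.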

[11] = organism: Rattus norvegicus; assay: Rotarod test in rat at 1 hr; type: functional; settings: Sprague-Dawley; summary of the method: as §3
[12] = organism: Rattus norvegicus; assay: Rotarod test in rat at 2 hrs; type: functional; settings: Sprague-Dawley; summary of the method: as §3
[13] = organism: Rattus norvegicus; assay: Rotarod test in rat at 5 hrs; type: functional; settings: Sprague-Dawley; summary of the method: as §3
[14] = tested on: Callitrichinae; assay: Bradykinin-induced licking in male marmoset monkey; type: functional, Callithrix jacchus
Summary of the method: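 Male marmosets (293–359 g), 4–6 per group, individually housed; dosed po at 0.1, 1.0 and 10 mg/kg in 0.1% MC (vehicle control). 60 min post-dose, 100 μL of 1 mM bradykinin in saline injected i.pl. into foot pad. Response scored 0–3 every 15 s for 15 min from video; ataxia, sedation, emesis monitored. Alternate foot pads, 2-week intervals.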

[15] = Oral bioavailability in rat at 3 mg/kg, po; type: ADME, organism-based; settings: in vivo; summary of the method: as §2
[16] = Half life at early phase in rat at 3 mg/kg, po; type: ADME, organism-based; parameters: dose 3 mg/kg, route oral; settings: in vivo; summary of the method: as §2
[17] = Half life at late phase in rat at 3 mg/kg, po; type: ADME, organism-based; parameters: dose 3 mg/kg, route oral; settings: in vivo; summary of the method: as §2
[18] = Metabolic stability by incubation with human liver microsomes; type: ADME, Microsome
[19] = tested on: Rattus norvegicus; assay: Toxicity in rat liver administered at 75 umol/kg, iv; type: organism-based; settings: in vivo
Summary of the method: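 Three male rats given 75 μmol/kg total iv in 75:25 PEG-400/saline as two 40-min infusions 12 h apart; serum taken 24 h after first infusion for bilirubin, SGOT, SGPT, creatine, GGT, albumin, glucose, BUN and ALP.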

[20] = Half life in dog at 3 mg/kg, po; type: ADME, organism-based, Canis lupus familiaris; parameters: dose 3 mg/kg, route oral; settings: in vivo; summary of the method: as §2
[21] = Time taken to achieve maximum concentration in rat at 3 mg/kg, po; type: ADME, organism-based; parameters: dose 3 mg/kg, route oral; settings: in vivo; summary of the method: as §2
[22] = Time taken to achieve maximum concentration in dog at 3 mg/kg, po; type: ADME, organism-based, Canis lupus familiaris; parameters: dose 3 mg/kg, route oral; settings: in vivo; summary of the method: as §2
[23] = Maximum concentration in rat at 3 mg/kg, po; type: ADME, organism-based; parameters: dose 3 mg/kg, route oral; settings: in vivo; summary of the method: as §2
[24] = Maximum concentration in dog at 3 mg/kg, po; type: ADME, organism-based, Canis lupus familiaris; parameters: dose 3 mg/kg, route oral; settings: in vivo; summary of the method: as §2
[25] = AUC (0-24) in rat at 3 mg/kg, po; type: ADME, organism-based; parameters: time < 24 hr, dose 3 mg/kg, route oral; settings: plasma
[26] = AUC (0-24) in dog at 3 mg/kg, po; type: ADME, organism-based, Canis lupus familiaris; parameters: time < 24 hr, dose 3 mg/kg, route oral; settings: plasma
[27] = tested on: Rattus norvegicus; assay: Volume of distribution in rat at 3 mg/kg, po; type: ADME, organism-based; parameters: dose 3 mg/kg, route oral; settings: in vivo; summary of the method: as §2
[28] = tested on: Canis familiaris; assay: Volume of distribution in dog at 3 mg/kg, po; type: ADME, organism-based, Canis lupus familiaris; parameters: dose 3 mg/kg, route oral; settings: in vivo; summary of the method: as §2
[29] = Clearance in rat at 3 mg/kg, po; type: ADME, organism-based; parameters: dose 3 mg/kg, route oral; settings: in vivo; summary of the method: as §2
[30] = target: Adenosine kinase (Homo sapiens, UniProt P55263); assay: Inhibitory activity against recombinant human adenosine kinase
[31] = tested on: Rattus norvegicus; assay: Inhibition of the licking and biting response at 20 mg/kg, po in rat by formalin paw antinociceptive assay; type: functional; settings: Sprague-Dawley
Summary of the method: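 Screening: fasted male SD rats (105–115 g), three per compound, 20 mg/kg po in 0.1% MC 15 min before 2% formalin (50 μL s.c., right hindpaw). Licking/biting scored 5 s per 30 s; percent inhibition reported for 2nd phase (15–30 min); positive control 5 mg/kg po each run.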

[32] = Solubility in water at pH 7.4

Chain of Adenosine kinase (P55263 whole entry): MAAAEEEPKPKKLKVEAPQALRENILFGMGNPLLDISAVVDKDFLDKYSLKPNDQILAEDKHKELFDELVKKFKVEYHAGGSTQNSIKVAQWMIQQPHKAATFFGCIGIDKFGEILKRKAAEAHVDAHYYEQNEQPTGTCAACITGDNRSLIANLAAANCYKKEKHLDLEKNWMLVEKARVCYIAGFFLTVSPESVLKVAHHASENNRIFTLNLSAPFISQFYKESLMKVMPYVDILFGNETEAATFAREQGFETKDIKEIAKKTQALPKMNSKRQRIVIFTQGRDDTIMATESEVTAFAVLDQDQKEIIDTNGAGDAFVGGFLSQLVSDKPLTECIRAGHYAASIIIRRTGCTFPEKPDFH

Question: What does the source list for `C[C@H]1O[C@@H](n2cc(-c3ccccc3)c3c(NCC(=O)NC4CC4)ncnc32)[C@H](O)[C@@H]1O`?
Answer: Inhibition [1]: <50%; ED50 [2]: 1.6 mg/kg; ED50 [3]: 4.1 mg/kg; ED50 [4]: 6.5 mg/kg; ED50 [5]: 2.5 mg/kg; ED50 [6]: 2.6 mg/kg; ED50 [7]: 3.8 mg/kg; CL/F [8]: 35 mL/min/kg; Inhibition [9]: <50%; ED50 [10]: > 300 mg/kg; ED50 [11]: > 300 mg/kg; ED50 [12]: 102 mg/kg; ED50 [13]: 62 mg/kg; ED50 [14]: 0.9 mg/kg; bioavailability [15]: 128%; half-life [16]: 0.3 h; half-life [17]: 5.2 h; half-life [18]: 3.3 h; Activity [19]: Non-toxic; half-life [20]: 2 h; Tmax [21]: 0.3 h; Tmax [22]: 0.3 h; Cmax [23]: 660 ng/mL; Cmax [24]: 518 ng/mL; AUC at 24 h [25]: 981 ng·h/mL; AUC at 24 h [26]: 1490 ng·h/mL; Vdss [27]: 3.3 L/kg; Vdss [28]: 6.3 L/kg; CL/F [29]: 56.7 mL/min/kg; IC50 [30]: 3 nM; inhibition in vivo at 20 mg/kg [31]: 66%; solubility [32]: 32 µg/mL (≈ 75.6 µM)
